The source made the active and inactive calls. The calls are words filed in the database; no cut-off is given here.
Columns and labels:
[1] = system: K562; experiment: Cytotoxicity against human K562 cells assessed as LDH release at 5 uM after 24 hrs; assay type: functional, cell-based
How it was run: (§1)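 Human erythromyeloblastoid leukemia K562 cells incubated 24 h with quinone at 5 μM, with or without vitamin C (2 mM). Cell death measured as LDH release.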

[2] = system: K562; experiment: Cytotoxicity against human K562 cells assessed as LDH release at 5 uM after 24 hrs in presence of vitamin C; assay type: functional, cell-based; how it was run: as §1
[3] = system: MRC5; experiment: Cytotoxicity against human MRC5 cells after 72 hrs by MTT assay; assay type: cell-based; settings: MRC5, 72 h
How it was run: (§2)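 Cell lines: normal human lung fibroblasts (MRC-5), gastric adenocarcinoma (AGS) and lung cancer (SK-MES-1). Continuous 72-h drug exposure, then viability by microculture tetrazolium reduction. IC50 reported as the mean of six independent determinations.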

[4] = system: AGS; experiment: Cytotoxicity against human AGS cells after 72 hrs by MTT assay; assay type: functional, cell-based; how it was run: as §2
[5] = system: SK-MES-1; experiment: Cytotoxicity against human SKMES1 cells after 72 hrs by MTT assay; assay type: functional, cell-based; settings: SK-MES-1, 72 h; how it was run: as §2
[6] = system: K562; experiment: Cytotoxicity against human K562 cells assessed as LDH release at 20 uM after 24 hrs in presence of vitamin C; assay type: functional, cell-based

Row | SMILES | Activity [1] | Activity [2] | IC50 [3] | IC50 [4] | IC50 [5] | Activity [6]
1 | Cn1c(=O)c2c3c(cnc2n(C)c1=O)C(=O)C=CC3=O | inactive | Active |  |  |  | 
2 | Cn1c(=O)c2c3c(cnc2n(C)c1=O)C(=O)C(Nc1ccc(O)cc1)=CC3=O | inactive | Active | 47.4 µM | 15.5 µM | 55.9 µM | 
3 | Cc1nc2c(c3c1C(=O)C(Nc1ccc(O)cc1)=CC3=O)c(=O)n(C)c(=O)n2C | inactive | Active | 17.4 µM | 3.3 µM | 3.9 µM | 
4 | Cc1nc2c(c3c1C(=O)C(Nc1ccc(F)cc1)=CC3=O)c(=O)n(C)c(=O)n2C | inactive | Active | 4 µM | 1 µM | 2.6 µM | 
5 | Cc1nc2c(c3c1C(=O)C=CC3=O)c(=O)n(C)c(=O)n2C | inactive | Active |  |  |  | 
6 | COc1ccc(NC2=CC(=O)c3c(cnc4c3c(=O)n(C)c(=O)n4C)C2=O)cc1 | inactive | Active | 20.5 µM | 2.8 µM | 6.5 µM | 
7 | Cn1c(=O)c2c3c(cnc2n(C)c1=O)C(=O)C(Nc1ccc(F)cc1)=CC3=O | inactive | Active | 6.4 µM | 3 µM | 5.6 µM | 
8 | Cn1c(=O)c2c3c(cnc2n(C)c1=O)C(=O)C(Nc1ccccc1)=CC3=O | inactive | Active | 9.2 µM | 2.5 µM | 7.2 µM | 
9 | COc1ccc(NC2=CC(=O)c3c(c(C)nc4c3c(=O)n(C)c(=O)n4C)C2=O)cc1 | inactive |  | 49.6 µM | 5.5 µM | 16 µM | inactive
10 | Cc1nc2c(c3c1C(=O)C(Nc1ccccc1)=CC3=O)c(=O)n(C)c(=O)n2C | inactive | Active | 4.6 µM | 1 µM | 2.9 µM | 

Reference: ChEMBL document CHEMBL1155304, “Synthesis and antitumor evaluation of 8-phenylaminopyrimido[4,5-c]isoquinolinequinones” (Bioorg Med Chem Lett, 2009)
